{
  "source": "paper PMC2849726",
  "about": "(Journal of medicinal chemistry, 2010)",
  "key": {"[1]": {"system": "PC-3 xenograft", "assay": "Antitumor activity in vivo, PC-3 xenograft", "set-up": "species or system SCID mice", "details": "10 mg/kg i.p. qod to end", "summary_of_the_method": "(§1)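 Human tumour cells were grown in RPMI 1640 with 10% heat-inactivated FBS, 2 mM glutamine and antibiotics, harvested in log phase and resuspended in PBS at 5 × 10^7 cells/mL. 1 × 10^7 cells were given s.c. in the right flank. Test compound was dosed i.p. at 10 mg/kg qod to end in 4% benzyl alcohol/6% cremophor/90% D5W. Controls were vehicle i.p. qod and paclitaxel 20 mg/kg i.p. q4d × 5. Caliper tumour volume = w²×l/2. %TGD was calculated from mean time to endpoint, with logrank P ≤ 0.05. At least five animals per group.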"}, "[2]": {"system": "ZR-75-1 xenograft", "assay": "Antitumor activity in vivo, ZR-75-1 xenograft", "set-up": "species or system SCID mice", "details": "10 mg/kg i.p. qod to end", "summary_of_the_method": "as §1"}, "[3]": {"system": "human breast cancer cell lines", "assay": "Cell line panel", "type": "cell-based", "details": "total 29 cell lines, unpublished data"}, "[4]": {"system": "MDA-MB-231 xenograft", "assay": "Antitumor activity in vivo, MDA-MB-231 xenograft", "set-up": "species or system SCID mice", "details": "10 mg/kg i.p. qod to end", "summary_of_the_method": "as §1"}, "[5]": {"molecular_target": "AKT1 (Homo sapiens, UniProt P31749)", "sequence (P31749 whole entry, species assumed)": "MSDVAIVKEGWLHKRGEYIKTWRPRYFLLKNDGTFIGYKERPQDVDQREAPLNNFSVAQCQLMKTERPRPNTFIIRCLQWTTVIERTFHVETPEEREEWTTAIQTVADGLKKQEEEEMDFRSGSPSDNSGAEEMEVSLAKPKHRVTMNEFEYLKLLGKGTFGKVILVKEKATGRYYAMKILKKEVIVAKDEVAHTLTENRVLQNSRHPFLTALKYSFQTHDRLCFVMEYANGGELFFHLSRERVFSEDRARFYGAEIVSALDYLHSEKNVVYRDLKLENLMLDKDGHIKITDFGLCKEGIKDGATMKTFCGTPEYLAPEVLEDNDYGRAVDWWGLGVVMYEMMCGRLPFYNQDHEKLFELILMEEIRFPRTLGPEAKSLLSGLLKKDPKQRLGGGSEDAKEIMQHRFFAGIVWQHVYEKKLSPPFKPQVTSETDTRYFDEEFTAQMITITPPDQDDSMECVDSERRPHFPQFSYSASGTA", "assay": "Kinases inhibition assay, AKT1", "type": "biochemical", "details": "preliminary, Table 3 in supporting information"}, "[6]": {"system": "mammary gland side branching", "assay": "Preliminary in vivo evaluation, mammary gland side branching", "details": "BRCA1/p53 and wild-type mice, unpublished data"}, "[7]": {"system": "SK-BR-3 (estrogen receptor negative, HER2 over-expressing luminal-like breast cancer)", "details": "cited from earlier work"}, "[8]": {"molecular_target": "ABL (Homo sapiens, UniProt P00519)", "sequence (P00519 whole entry, species assumed)": "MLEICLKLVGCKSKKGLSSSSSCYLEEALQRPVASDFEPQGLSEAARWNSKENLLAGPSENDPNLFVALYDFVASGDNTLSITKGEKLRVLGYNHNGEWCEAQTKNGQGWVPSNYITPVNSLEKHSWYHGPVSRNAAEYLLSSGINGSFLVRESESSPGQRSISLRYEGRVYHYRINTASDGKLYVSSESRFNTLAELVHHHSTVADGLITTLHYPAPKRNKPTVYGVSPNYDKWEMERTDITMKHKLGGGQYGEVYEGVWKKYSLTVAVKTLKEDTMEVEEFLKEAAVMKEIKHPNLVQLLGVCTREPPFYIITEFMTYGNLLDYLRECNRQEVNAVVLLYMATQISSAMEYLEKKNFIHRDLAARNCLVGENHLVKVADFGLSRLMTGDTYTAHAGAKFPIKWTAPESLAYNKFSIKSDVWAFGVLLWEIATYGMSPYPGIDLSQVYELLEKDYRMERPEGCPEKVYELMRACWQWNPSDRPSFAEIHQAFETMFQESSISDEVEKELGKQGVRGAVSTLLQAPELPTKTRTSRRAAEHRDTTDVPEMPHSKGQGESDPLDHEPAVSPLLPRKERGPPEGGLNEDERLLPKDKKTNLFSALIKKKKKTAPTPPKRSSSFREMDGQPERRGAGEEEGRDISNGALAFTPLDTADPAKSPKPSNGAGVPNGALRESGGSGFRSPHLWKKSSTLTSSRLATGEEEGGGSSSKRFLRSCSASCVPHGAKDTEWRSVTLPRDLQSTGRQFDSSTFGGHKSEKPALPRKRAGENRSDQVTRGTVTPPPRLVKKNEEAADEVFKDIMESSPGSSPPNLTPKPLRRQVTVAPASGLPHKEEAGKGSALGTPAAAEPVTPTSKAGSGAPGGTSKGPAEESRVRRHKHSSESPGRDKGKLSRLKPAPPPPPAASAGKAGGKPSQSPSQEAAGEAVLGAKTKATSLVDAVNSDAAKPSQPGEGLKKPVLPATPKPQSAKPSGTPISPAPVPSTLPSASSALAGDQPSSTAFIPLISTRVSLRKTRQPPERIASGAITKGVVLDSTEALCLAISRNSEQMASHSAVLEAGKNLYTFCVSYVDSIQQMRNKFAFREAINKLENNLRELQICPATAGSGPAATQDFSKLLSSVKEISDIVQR", "assay": "Kinases inhibition assay, ABL", "type": "biochemical", "details": "preliminary, Table 3 in supporting information"}, "[9]": {"molecular_target": "CK2α1 (Homo sapiens, UniProt P68400)", "sequence (P68400 whole entry)": "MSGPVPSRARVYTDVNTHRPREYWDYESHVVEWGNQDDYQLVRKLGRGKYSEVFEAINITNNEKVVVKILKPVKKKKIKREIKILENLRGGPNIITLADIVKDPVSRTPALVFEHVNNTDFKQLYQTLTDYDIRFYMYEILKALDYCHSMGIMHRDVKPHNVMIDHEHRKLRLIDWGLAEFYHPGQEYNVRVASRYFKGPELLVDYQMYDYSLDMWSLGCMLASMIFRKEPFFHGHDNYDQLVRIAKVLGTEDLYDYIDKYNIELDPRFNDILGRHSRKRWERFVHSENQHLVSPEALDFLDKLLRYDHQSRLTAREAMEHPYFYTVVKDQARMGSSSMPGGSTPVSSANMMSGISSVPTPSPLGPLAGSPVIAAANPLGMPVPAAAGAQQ", "assay": "Kinases inhibition assay, CK2α1", "type": "biochemical", "details": "preliminary, Table 3 in supporting information"}, "[10]": {"system": "MCF-7 (estrogen receptor positive luminal-like breast cancer)", "details": "cited from earlier work"}, "[11]": {"system": "ZR-75-1 (estrogen receptor positive, HER2 over-expressing luminal-like breast cancer)", "assay": "Cell growth inhibition assay", "type": "cell-based, human", "details": "for IC50: Homo sapiens, ZR-75-1, read-out: IC50 against the ZR-75-1 cell lines", "summary_of_the_method": "(§2)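 Cells were grown in RPMI-1640 with 10% FBS and antibiotics at 37 °C in 5% CO2. Freshly trypsinized cells were seeded and test compound added from DMSO-diluted stock, then incubated 72 h after attachment. Cells were fixed with 10% TCA and stained 10 min with 0.4% SRB in 1% HOAc. Bound dye was dissolved in 10 mM trizma base and A515 read. ED50 is the concentration giving 50% reduction in net protein increase versus control, averaged over at least three independent determinations.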"}, "[12]": {"system": "ER+ and HER2++ breast cancer cells", "details": "more selective than TAM; cited from earlier work"}, "[13]": {"system": "MCF-7 (estrogen receptor positive luminal-like breast cancer)", "assay": "Cell growth inhibition assay", "type": "cell-based, human", "summary_of_the_method": "as §2"}, "[14]": {"system": "SK-BR-3 (estrogen receptor negative, HER2 over-expressing luminal-like breast cancer)", "assay": "Cell growth inhibition assay", "type": "cell-based, human", "summary_of_the_method": "as §2"}},
  "note": "“Also recorded” adds a separate entry of the source.",
  "data": [
    {"compound": "CCc1cccc2c1ccc1c3occ(C)c3c(=O)oc21", "note": "[Compound 2]", "values": [
      {"measurement": "effect on PC-3 xenograft (in words)", "setting": "[1]", "result": "no effect"},
      {"measurement": "ZR-75-1 tumor xenograft growth (in words)", "setting": "[2]", "result": "potent activity; also recorded: significant reduction in growth"},
      {"measurement": "share of human breast cancer cell lines against which effective", "setting": "[3]", "result": "approximately 40%"},
      {"measurement": "effect on MDA-MB-231 xenograft (in words)", "setting": "[4]", "result": "no effect"},
      {"measurement": "suppression of AKT1 (in words)", "setting": "[5]", "result": "significantly suppressed"},
      {"measurement": "mammary gland side branching (in words)", "setting": "[6]", "result": "dramatically reduced"},
      {"measurement": "activity relative to 1 against SK-BR-3", "setting": "[7]", "result": "about twice as active"},
      {"measurement": "suppression of ABL (in words)", "setting": "[8]", "result": "significantly suppressed"},
      {"measurement": "suppression of CK2α1 (in words)", "setting": "[9]", "result": "significantly suppressed"},
      {"measurement": "activity relative to 1 against MCF-7", "setting": "[10]", "result": "about twice as active"}
    ]},
    {"compound": "Cc1coc2c1c(=O)oc1c3cccc(C(C)C)c3ccc21", "note": "[Compound 19, 6-Isopropyl-1-methyl-11H-benzo[h]furo[3,2-c]chromen-11-one]", "values": [
      {"measurement": "ZR-75-1/SK-BR-3 selectivity ratio", "setting": "[11]", "result": "tenfold"},
      {"measurement": "IC50", "setting": "[11]", "result": 0.3, "unit": "µg/mL"}
    ]},
    {"compound": "Cc1cccc2c1ccc1c3occ(C)c3c(=O)oc21", "note": "[Compound 1, Neo-tanshinlactone]", "values": [
      {"measurement": "selectivity relative to TAM", "setting": "[12]", "result": 20, "unit": "fold"}
    ]},
    {"compound": "CCc1cccc2c1ccc1c3oc(C)cc3c(=O)oc21", "note": "[Compound 51, 6-Ethyl-2-methyl-11H-benzo[h]furo[3,2-c]chromen-11-one]", "values": [
      {"measurement": "activity against MCF-7 (in words)", "setting": "[13]", "result": "completely inactive"}
    ]},
    {"compound": "COc1cccc2c1ccc1c3occ(C)c3c(=O)oc21", "note": "[Compound 21, 6-Methoxy-1-methyl-11H-benzo[h]furo[3,2-c]chromen-11-one]", "values": [
      {"measurement": "ZR-75-1/MCF-7 selectivity ratio", "setting": "[11]; more active against ZR-75-1 than MCF-7", "result": 23, "unit": "fold"}
    ]},
    {"compound": "Cc1coc2c1c(=O)oc1c3cccc(C(C)Br)c3ccc21", "note": "(stereo not drawn) [Compound 24, 6-(1-Bromoethyl)-1-methyl-11H-benzo[h]furo[3,2-c]chromen-11-one]", "values": [
      {"measurement": "potency relative to 1 against SK-BR-3", "setting": "[14]", "result": "two- to three-fold more potent than 1"},
      {"measurement": "potency relative to 1 against ZR-75-1", "setting": "[11]", "result": "two- to three-fold more potent than 1"}
    ]},
    {"compound": "CCCc1cccc2c1ccc1c3occ(C)c3c(=O)oc21", "note": "[Compound 20, 1-Methyl-6-propyl-11H-benzo[h]furo[3,2-c]chromen-11-one]", "values": [
      {"measurement": "SK-BR-3/MCF-7 selectivity ratio", "setting": "[14]", "result": "approximately 12 fold"},
      {"measurement": "ZR-75-1/SK-BR-3 selectivity ratio", "setting": "[11]", "result": "threefold"},
      {"measurement": "IC50", "setting": "[11]", "result": 0.2, "unit": "µg/mL"}
    ]},
    {"compound": "Cc1ccc2c(=O)oc3c4ccccc4ccc3c2c1", "note": "[Compound 58, 9-Methyl-6H-dibenzo[c,h]chromen-6-one]", "values": [
      {"measurement": "anti-breast cancer activity (in words)", "setting": "[14]; only SK-BR-3 tested", "result": "inactive"}
    ]}
  ]
}
